Published values from different studies.
Target: Aurora kinase B (AURKB, Homo sapiens, UniProt Q96GD4)

| SMILES | test | conditions | quantity | result |
| --- | --- | --- | --- | --- |
| CN1CCN(C(=O)c2ccc(NC(=O)Nc3ccc(N(C)c4ccnc(Nc5ccc(CS(C)(=O)=O)cc5)n4)cc3)cc2)CC1 | binding, competition with immobilised ligand | 1 µM | remaining binding | 0.4% |
| C#Cc1cnc(Nc2ccnc(CO)c2)nc1Nc1ccccc1S(C)(=O)=NC#N (stereo not drawn) | cell-free assay | 1 µM | remaining signal | < 10% |
| N#Cc1ccc(NC(=O)Nc2ccccc2)cc1 | cell-free assay, competition with immobilised ligand | 25 µM | remaining binding | 82% |
| CCCCC(=O)Nc1ccc(-c2ccc3ncn(CCC)c(=O)c3c2)cn1 | binding, competition with immobilised ligand | 0.5 µM | remaining binding | 76% |
| C#Cc1cc(-c2cc(Nc3nc(N[C@@H](C)c4ccc(F)cn4)ncc3Cl)n[nH]2)ccc1C=O | enzyme activity, inhibitor | 0.2 µM | inhibition | 16.6% |
| C1=C/COCc2cc(ccc2OCCN2CCCC2)Nc2nccc(n2)-c2cccc(c2)COC/1 | binding | 0.1 µM | remaining binding | 100% |
| COc1ccc2oc(-c3ccc4nc(N)oc4c3)c/c(=N\c3ccccc3NC(=O)CCN)c2c1 | cell-free assay | 1 µM | remaining signal | 99% |
| Cc1cc(O)c(-c2ccc([C@@H](C)CN(C)C)cc2)c2c1[nH]c(=O)c1sccc12 | enzyme activity, inhibitor | 0.1 µM | inhibition | 21.5% |
| CO[C@@H]1[C@H](N(C)C(=O)c2ccccc2)C[C@H]2O[C@]1(C)n1c3ccccc3c3c4c(c5c6ccccc6n2c5c31)C(=O)NC4 | enzyme activity, inhibitor | 1 µM | inhibition | 94% |
| CC(=O)ON=C1C=CC(=C(C#N)c2ccccc2)C=C1 | enzyme activity, inhibitor, ADP detection | 2 µM | activity vs control | 96% |
| C[C@H]1CC[C@H](n2c3cnccc3c3cnc(Nc4ccc5c(n4)CCN(C(=O)CO)C5)nc32)CC1 | cell-free assay, competition with immobilised ligand | 1 µM | remaining binding | 34% |
| C=CC(=O)N1CCC([C@@H]2CCNc3c(C(N)=O)c(-c4ccc(Oc5ccccc5)cc4)nn32)CC1 | enzyme activity, inhibitor | 1 µM | inhibition | 14% |
